High-throughput results deposited in PubChem BioAssay by several laboratories.
Most compounds without a hit are left out; they make up all but 4.6% or so of the library.
UCH37 DUB inh = blocks the human deubiquitinase UCH37; hit rate 0.33% among 330,000; inhibition, % (test concentration not listed); AID 588478; purified proteasome/UCH37, Ub-AMC cleavage fluorescence;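 active means mean inhibition over replicate wells above about 20%, limit read from the data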
Target sequence (Q9Y5K5 whole entry, looked up): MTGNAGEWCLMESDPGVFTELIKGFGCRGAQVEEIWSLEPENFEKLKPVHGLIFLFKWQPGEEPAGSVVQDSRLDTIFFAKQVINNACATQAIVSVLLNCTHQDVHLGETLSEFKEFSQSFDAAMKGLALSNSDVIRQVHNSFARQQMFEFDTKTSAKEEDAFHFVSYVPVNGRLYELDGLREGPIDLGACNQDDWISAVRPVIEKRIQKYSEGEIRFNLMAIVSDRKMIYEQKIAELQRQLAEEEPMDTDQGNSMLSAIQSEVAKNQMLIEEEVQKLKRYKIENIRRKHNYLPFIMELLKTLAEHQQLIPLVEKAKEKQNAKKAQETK
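Material: Human UCH37 enzyme supplied as purified proteasome complex | Schedule: 30 min preincubation with enzyme, 25 min cleavage at room temperature | Detection: AMC fluorescence 355/460 nm | Measure: % inhibition of Ub-AMC cleavage fluorescence | Controls: Wells without proteasome as full block, compound-free enzyme plus substrate as uninhibited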
Rtt109 Vps75 = C. albicans Rtt109 histone acetyltransferase inhibition | hit rate 0.16% among 330,000 | AID 540336 | purified Rtt109/Vps75, ThioGlo CoA-SH fluorescence, 4 h | Q5AAJ8 | inhibition, % at 34.9 µM;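 active means inhibition of at least 50% in every replicate; inconclusive means best replicate reaches 50% inhibition but some replicates fall short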
Target sequence (Q5AAJ8 whole entry, looked up): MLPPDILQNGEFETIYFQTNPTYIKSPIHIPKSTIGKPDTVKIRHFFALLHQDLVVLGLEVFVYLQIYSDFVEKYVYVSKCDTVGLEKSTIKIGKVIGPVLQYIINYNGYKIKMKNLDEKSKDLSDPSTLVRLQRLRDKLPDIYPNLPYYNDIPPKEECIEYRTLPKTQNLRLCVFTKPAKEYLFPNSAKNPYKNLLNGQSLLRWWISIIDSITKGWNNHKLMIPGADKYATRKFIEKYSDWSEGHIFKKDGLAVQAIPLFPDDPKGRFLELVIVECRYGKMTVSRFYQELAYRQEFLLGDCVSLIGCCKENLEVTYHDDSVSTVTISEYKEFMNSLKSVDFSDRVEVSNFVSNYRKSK
FAS TE block = blocks the thioesterase domain of human fatty acid synthase. recombinant FAS-TE, OMFH fluorogenic substrate, fluorescence endpoint. inhibition, % at 15 µM. hit rate 0.67% among 360,000. P49327;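 active means compounds whose normalised, plate-corrected inhibition of enzyme fluorescence in the single-dose primary screen is 50% or more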
PfM18AAP inh = blocks P. falciparum M18 aspartyl aminopeptidase | hit rate 1.2% among 290,000 | inhibition, % at 7.35 µM | recombinant PfM18AAP, H-Glu-NHMec fluorogenic cleavage | AID 1822;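 active means inhibition above the campaign mean inhibition over all tested compounds plus 3 SD, cut at about 28% in these data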
ALR inh = inhibitors of human sulfhydryl oxidase ALR; P55789; purified ALR, DTT oxidation, H2O2 HRP-luminol luminescence; inhibition, % (test concentration not listed); hit rate 3.8% among 290,000; AID 485317;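 active means mean replicate inhibition above about 79%, with every replicate also reaching it, limit read from the data; inconclusive means only one of the two criteria met; inactive means mean below limit and not every replicate reaching it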
HDAC3 inh = inhibitors of human histone deacetylase 3. recombinant HDAC3, fluorogenic peptide/trypsin coupled, fluorescence. inhibition, % at 8.3 µM. hit rate 0.15% among 320,000. AID 2718; in the data active means inhibition above about 26%, passing the limit was not always enough; inconclusive means no clear call, values can overlap the other calls
Large screens that a line does not name were inactive.

O=C(CSc1nc2[nH]c(=O)cc(O)c2s1)Nc1ccc(Cl)c(C(F)(F)F)c1	ALR inh 99 (no result: PfM18AAP inh)
CCOc1ccc(CNc2ccc3c(c2)nc(C)n3C)cc1	ALR inh 95.9
OCc1ccccc1O[C@@H]1O[C@H](CO)[C@@H](O)[C@H](O)[C@H]1O	none
CNC(=S)Nc1ccc(Nc2ccccc2)cc1	ALR inh 99
Cn1nc(C(C)(C)C)cc1C(=O)Sc1cccc(Br)c1	ALR inh 99 (no result: UCH37 DUB inh)
CC(C)=C(NC(=O)c1ccccc1)C(=O)N/N=C/c1ccc(O)cc1	ALR inh 99 (no result: UCH37 DUB inh)
O=C1NC(=S)SC1=Cc1ccccc1Cl	none (no result: PfM18AAP inh, ALR inh, HDAC3 inh)
O=C(CN1CCCN(S(=O)(=O)c2ccc(Br)s2)CC1)Nc1ccc(Cl)cc1	ALR inh 91
CCC1CCCCN1C(=O)Cn1c(=O)oc2ccccc21 (stereo unspecified)	PfM18AAP inh 28.7
C=CCN1C(=O)C(=c2sc3nc(=O)c(Cc4ccccc4Cl)nn3c2=O)c2ccccc21	none (no result: Rtt109 Vps75, FAS TE block, PfM18AAP inh, ALR inh, HDAC3 inh)
C=CCc1c(C)nc(-c2ccccc2)nc1Nc1ccc(O)cc1	ALR inh 99
Cc1cccc(NC(=S)NNC(=O)Cc2ccccc2)c1	none
Cc1cc(C=NNC(=O)C(=O)NCc2ccccn2)c(C)n1-c1cccc(Br)c1	none (no result: Rtt109 Vps75, FAS TE block, PfM18AAP inh, ALR inh, HDAC3 inh)
CCN(CC)Cc1c(C(=O)NN=Cc2cccs2)nnn1-c1nonc1N	none (no result: Rtt109 Vps75, FAS TE block, PfM18AAP inh, ALR inh, HDAC3 inh)
O=C(COc1ccc(C=NNC(=O)c2ccccc2Br)cc1)Nc1ccccc1	none (no result: Rtt109 Vps75, FAS TE block, PfM18AAP inh, ALR inh, HDAC3 inh)
O=C(O)c1ccc(N2C(=O)CC(N3CCN(c4ccc(Cl)cc4)CC3)C2=O)cc1 (stereo unspecified)	none
NC(=S)N/N=C/c1cccc(O)c1O	PfM18AAP inh 40, ALR inh 98 (no result: UCH37 DUB inh)
Oc1cccc(/C=N/NC(=S)NCCN2CCOCC2)c1O	PfM18AAP inh 29, ALR inh 100 (no result: UCH37 DUB inh)
CCOc1cc(/C=C(\C#N)C(=O)Nc2cccc(C(=O)O)c2)cc(Br)c1OC(=O)c1ccc(OC)cc1	FAS TE block 84
Oc1c(Br)cc(Br)c(/C=N/n2c(-c3ccccc3)n[nH]c2=S)c1Br	ALR inh 85 (no result: UCH37 DUB inh)
COc1ccc(C(=O)CCN2CCc3cc(OC)c(OC)cc3C2)cc1	ALR inh 98
CCOC(=O)N1CCC(NC(=O)CSCc2nc(-c3ccc(OCC)cc3)oc2C)CC1	ALR inh 99
C=CC[N+](C)(C)CCCNC(=O)C=NO	none (no result: Rtt109 Vps75, FAS TE block, PfM18AAP inh, ALR inh, HDAC3 inh)
CC(C)C(C(=O)O)N1C(=O)/C(=C/c2cccn2C)SC1=S (stereo unspecified)	UCH37 DUB inh 24.9, HDAC3 inh 33.4
COc1ccc(C(=O)Nc2ccc(N3CCN(c4ccc(OC)cc4)CC3)c(C#N)c2)cc1	none (no result: UCH37 DUB inh)
COC(=O)c1ccc(C2C(C#N)=C(N)Oc3cc(N)ccc32)cc1 (stereo unspecified)	ALR inh 97
COCCNC(=O)c1ccc(CSc2nc3ccccc3s2)cc1	ALR inh 99
O=C(c1oc2ccccc2c1N1CCCCC1)N1CCCCC1	ALR inh 98.7
Cc1cc(C)cc(NC(=O)CSc2nc3[nH]c(=O)cc(O)c3s2)c1	ALR inh 98
Cn1c(SCc2cccnc2)nc2c(c1=O)SCC2	ALR inh 99
O=C(CCc1ccc(S(=O)(=O)NC2CCCCC2)cc1)N(Cc1ccccc1)Cc1ccccc1	UCH37 DUB inh 32.6
S=c1nccc(-c2ccc3c(c2)CCO3)[nH]1	ALR inh 98 (no result: UCH37 DUB inh)
CC(=O)[C@@H]1[C@@H]2C(=O)N(Cc3ccccc3)C(=O)[C@@H]2C2c3ccccc3C=CN21 (stereo partly specified)	UCH37 DUB inh 58.2
O=C(Nc1ccccc1O)c1ccc(Cl)cc1	HDAC3 inh 90.7
Cc1cc(C)n(CCC(=O)NN=Cc2cccc([N+](=O)[O-])c2)n1	none (no result: Rtt109 Vps75, FAS TE block, PfM18AAP inh, ALR inh, HDAC3 inh)
COC(=O)c1ccc2c(c1)NC(=O)c1ccccc1S2	none
CCn1c(SCC(=O)Nc2ccc(OC)c(OC)c2)nnc1-c1ccco1	none
O=C(Nc1ccccc1C(=O)N/N=C/c1ccc(O)cc1)c1ccccc1	ALR inh 94 (no result: UCH37 DUB inh)
CCn1ncc(/C=N\NC(=O)COc2ccccc2)c1C	ALR inh 96 (no result: UCH37 DUB inh)
CC(Sc1nc(N)cc(=O)[nH]1)C(=O)Nc1sc2c(c1C#N)CCCC2 (stereo unspecified)	ALR inh 92
CC(CCN1CCc2nc(-c3ccccc3)c(-c3ccccc3)cc2C1)=NOC[C@@H](C)[C@H](OCc1ccccc1)C(C)C	none (no result: Rtt109 Vps75, FAS TE block, PfM18AAP inh, ALR inh, HDAC3 inh)
COc1cccc(OCC(=O)Nc2cc(NC(=O)COc3cccc(OC)c3)cc(C(=O)O)c2)c1	ALR inh 99
NC(Cc1nc(-c2ccc(Br)cc2)cs1)=NO	none (no result: Rtt109 Vps75, FAS TE block, PfM18AAP inh, ALR inh, HDAC3 inh)
COc1cccc(OC)c1C(=O)NC(C)CCc1ccccc1 (stereo unspecified)	none
Cc1cc(C)n(/N=C/c2ccccc2O)c(=O)c1	none (no result: UCH37 DUB inh)
CCOC(=O)c1cnc(Nc2nc3ccccc3o2)nc1CN1CCN(C)CC1	PfM18AAP inh 61 (no result: ALR inh, HDAC3 inh)
O=C(NCc1n[nH]c(=S)n1-c1ccc(F)cc1)c1ccc(S(=O)(=O)N2CCCC2)cc1	none
COc1ccc(N2CCN(c3ccc(N)cc3C#N)CC2)cc1	ALR inh 86.4
COc1cc(OC)cc(C(=O)NNc2nc3cc4c(cc3s2)OCO4)c1	PfM18AAP inh 31, ALR inh inconclusive
COc1cc(C=NNc2nc3ccccc3[nH]c2=O)ccc1O	none (no result: Rtt109 Vps75, FAS TE block, PfM18AAP inh, ALR inh, HDAC3 inh)
O=C(CN1CCN(Cc2ccccc2Cl)CC1)NN=Cc1cccs1	none (no result: Rtt109 Vps75, FAS TE block, PfM18AAP inh, ALR inh, HDAC3 inh)
Cn1cccc1/C=C1/SC(=O)N(CC(=O)N2CCCC2)C1=O	none
COc1cccc(NC(=O)CSc2nnc(-c3ccco3)c(-c3ccco3)n2)c1	ALR inh 99
O=C1CN(C(=O)/C=C/c2ccc(Cl)cc2)c2ccccc2N1	Rtt109 Vps75 56
O=c1n(CCCN2CCN(c3cccc(Cl)c3)CC2)nc2ccccn12	ALR inh 93
COc1cc(/C=N/Nc2cc(C)nc(NS(=O)(=O)c3ccc(C)cc3)n2)ccc1O	PfM18AAP inh 29.5 (no result: UCH37 DUB inh, ALR inh, HDAC3 inh)
CCOP(=O)(OCC)C(Nc1cccc([N+](=O)[O-])c1)c1ccc(OC)cc1 (stereo unspecified)	none (no result: Rtt109 Vps75)
CC1CN(c2nc(-c3ccc(Br)cc3)nnc2-c2ccccc2)CC(C)N1 (stereo unspecified)	ALR inh 97
Cc1ccc(N(C(=O)c2cccs2)C2C=CS(=O)(=O)C2)cc1 (stereo unspecified)	ALR inh 96
CCOc1ccc(NC(=O)CCC(=O)NN=C(C)c2cccs2)cc1	none (no result: Rtt109 Vps75, FAS TE block, PfM18AAP inh, ALR inh, HDAC3 inh)
O=C(NCCc1c[nH]c2ccccc12)C(=O)NCC1OCCCN1S(=O)(=O)c1ccc(F)cc1 (stereo unspecified)	none
CCCCCCC(=O)N(O)C1CC(=O)N(c2ccc(F)cc2)C1=O (stereo unspecified)	HDAC3 inh 79.0
COCCN=c1scc(-c2cccs2)n1/N=C(\C)c1ccco1	none (no result: UCH37 DUB inh, ALR inh)
Cc1[nH]nc2c1C(=NO)CC(c1ccccc1)C2 (stereo unspecified)	none (no result: Rtt109 Vps75, FAS TE block, PfM18AAP inh, ALR inh, HDAC3 inh)
CCCC(=O)N(c1ccc2oc(C)c(C(C)=O)c2c1)S(=O)(=O)c1ccc(C(=O)O)cc1	none
